Assay results taken from ChEMBL document CHEMBL4513216, “Probing the Open Global Health Chemical Diversity Library for Multistage-Active Starting Points for Next-Generation Antimalarials” (ACS Infect Dis, 2020).

assay: Toxicity liver stage against HepG2, at 10uM; format: cell-based; design: test concentration 10 uM, cell line HepG2-A16-CD81EGFP; conditions: human, HepG2-A16-CD81EGFP cells; read-out: INHIBITION
In short: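 Uninfected HepG2-A16-CD81EGFP cells, 3 × 10^3 per well, 1536-well, plated on prespotted compound at 10 μM final, parasite-free screening media added to match infected plates; puromycin 10 μM positive, DMSO 0.5% negative; run in parallel with 48 h PbLuc assay at 37 °C, 5% CO2; viability by CellTiter-Glo luminescence, normalized to controls.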

Row | Structure (SMILES) | cytotoxicity at 10 µM [%]
1 | CC(C)(C)n1ncc2c(=O)n(CC(=O)NCc3ccccc3)cnc21 | 42
2 | Fc1ccc(Sc2ccccc2CNC2=NCCN2)cc1 | 18.9
3 | CCS(=O)(=O)N1CCc2ccc(NC(=O)Nc3cccc(C)c3)cc21 | 42.3
4 | CCc1ccc(S(=O)(=O)NCC2CCN(c3cnccn3)CC2)s1 | 7.69
5 | Cn1nc(N2CCCC(C(=O)Nc3nc4ccccc4s3)C2)ccc1=O (stereo not given) | 27.6
6 | CC(C)(C)NC(=O)N1CCC(Oc2ccc(C(F)(F)F)cn2)CC1 | 6.91
7 | CC(C)Nc1nc2c(c(NC3CC3)n1)CN(C(=O)Cc1ccsc1)CC2 | 10.4
8 | Cc1cnc(NC2CCc3c(ccc(=O)n3CC3CC3)C2)nc1 (stereo not given) | -137
9 | COCCN1C[C@H]2CCN(c3ncccn3)CC[C@H]2S1(=O)=O | -2.2
10 | CC(C)c1ccc(NC(=O)Cn2cc(I)cn2)cc1 | 2.77
11 | O=C(Nc1ccc(Cl)cn1)c1nn(C2CCS(=O)(=O)C2)c2c1CCCC2 (stereo not given) | 1.61
12 | CC(Cn1cc(Br)cn1)C(=O)Nc1ccc(Br)cn1 (stereo not given) | 73.3
13 | Cc1ccc(NC(C)(C)c2nnnn2-c2ccc(Cl)cc2)c(C)c1 | 55.4
14 | CC(C)c1ccc(OCn2ccc(C(=O)N3CCCC3)n2)cc1 | 12.7
15 | Cc1ccc(-c2noc(C3CCN3C(=O)c3cc[nH]n3)n2)s1 (stereo not given) | 8.47
16 | CC(C)CNc1cc(-c2c[nH]nc2C2CCN(C(=O)C3CC3)C2)ccn1 (stereo not given) | 83.8
17 | Cc1cc(Cc2cccc(C(F)(F)F)c2)cc(C2CCCNC2)n1 (stereo not given) | -2.34
18 | Cc1cc(CN2CCc3nc(-c4ccncc4)nc(O)c3CC2)c(C)s1 | 3.27
19 | CCn1ccc(-c2cc(NCCCOc3ccccc3C)nc(C)n2)n1 | -5.28
20 | CCc1c(C)nc2cc(C3CCN(CCc4ccccc4)C3)nn2c1O (stereo not given) | -20.1
21 | CNc1cccc(C2CCCN(C(=O)Cc3ccccc3)C2)n1 (stereo not given) | -6.5
22 | CN(C)S(=O)(=O)N1CCCC(c2cccc(Cc3ccc(Cl)cc3)n2)C1 (stereo not given) | 56

Row | Structure (SMILES) | cytotoxicity at 10 µM [%]
23 | CC(C)c1nc2n(n1)CC(Nc1ncnc3ccccc13)CC2 (stereo not given) | -0.95
24 | O=C1NCCCCC1SCc1coc(-c2ccc(F)cc2)n1 (stereo not given) | 47.5
25 | Cc1cnn(C2CN(C(C)c3nc(-c4ccccc4)no3)C2)c1 (stereo not given) | -2.21
26 | Cc1ccc(OCCCC(=O)Nc2nonc2C)cc1C | 7.03
27 | CC(Cc1ccco1)NC(=O)NCc1ncnn1C (stereo not given) | 2.02
28 | CC1CCN(C(=O)CSCCN2CCOCC2)CC1 | 1.89
29 | Clc1cccc(C(NCc2ncc[nH]2)c2ccccn2)c1 (stereo not given) | 0.863
30 | CC(C)(C)n1ncc(NCC(O)c2ccccc2C(F)(F)F)c(Cl)c1=O (stereo not given) | 53.6
31 | COCC(O)CN(C)c1cc(C(F)(F)F)nc(-c2cccnc2)n1 (stereo not given) | 7.02
32 | NC(=O)c1ccc(N2CCN(Cc3ccc(F)cc3Cl)CC2)nn1 | 62.6
33 | CCN1CC(CN(C)c2cc(C)nc(N)n2)Oc2ccccc21 (stereo not given) | 38.8
34 | N#Cc1c(Cl)nsc1NCc1cccnc1OC1CCCC1 | 27.1
35 | CCn1nc(C)cc1C(=O)OCCNc1ncnc2ccccc12 | 61.8
36 | CC(C)C(C)(C#N)NC(=O)CN1CCCN(Cc2ccccc2F)CC1 (stereo not given) | -5.84
37 | Cc1ccc(S(=O)(=O)N2CCN(CCCn3ccnc3)CC2)cc1 | -13.5
38 | NC(=O)c1ccc(N2CCCCC2)c(NC(=O)c2cc(Br)ccc2Cl)c1 | 59.6
39 | COC(=O)C(C)(C)NC(=O)C1CC(=O)N(C2CC2)C1 (stereo not given) | -139
40 | CC(C)c1ccc(C(CN)N2CCc3sccc3C2)cc1 (stereo not given) | 1.66
41 | COc1ccc(C(=O)NCCCOC(C)c2ccccc2)c(OC)c1 (stereo not given) | -17.3
42 | Cc1cnn(-c2cccc(N3CCN(c4cc(C)nc(C)n4)CC3)n2)c1 | 7.82
43 | COCCN(C)c1ccc(NCc2ccsc2)nc1 | -5.2
44 | O=C(C[S+]([O-])Cc1ccc(F)cc1)N1CCc2sccc2C1 (stereo not given) | -3.86

Row | Structure (SMILES) | cytotoxicity at 10 µM [%]
45 | COc1cc(CNc2nncs2)cc(OC)c1OC | 18.7
46 | COc1ccccc1C1(CNc2snc(Cl)c2C#N)CCCC1 | 31.6
47 | NC(=O)c1nc2c(s1)CCN(C(=O)Nc1cccc(Cl)c1)CC2 | 6.64
48 | O=C1N(Cc2ccc(F)c(F)c2)CCCC12CCN(C1CCCCC1)C2 (stereo not given) | -0.268
49 | Cc1nc(C)c(CCN2CCC(Oc3ccccc3F)CC2)s1 | 42.9
50 | CCCc1nc(C(=O)NCCN2CCC(c3ccccc3C)C2)cs1 (stereo not given) | -37.9
51 | CCNc1ncc(C(=O)NC2CCc3ccccc3C2)cn1 (stereo not given) | 82.6
52 | COc1cccc(OCC2CCCN(C(=O)CCn3ccnc3)C2)c1 (stereo not given) | -19.8
53 | CCc1cc(N2CCN(c3ccc(Cl)cn3)CC2)n2nccc2n1 | 23.1
54 | CC(C)c1ccc(CN2C(=O)C3(CCNCC3)Nc3ccccc32)cc1 | -9.81
55 | N#Cc1cccnc1N1CCCC(CO)(Cc2ccc(F)cc2)C1 (stereo not given) | 3.3
56 | COc1cccc(CCC2CCCN(C(=O)c3cnccn3)C2)c1 (stereo not given) | 13.7
57 | CN(C)CCNc1ccc(-c2nc(-c3ccccc3F)no2)cn1 | 9.34
58 | CC(C)[C@H](C)NC1CCN(c2ccc(-c3cscn3)cc2)CC1 | -50.8
59 | Cc1ccccc1-c1noc(-c2ccc(N(C)C3CCOCC3)nc2)n1 | 2.65
60 | CC(=O)N1CCN(Cc2cccc3c2sc2ccccc23)CC(O)C1 (stereo not given) | -12.9
61 | Cc1nn2cc(CCNC(=O)c3cc(C(C)C)nn3C)nc2s1 | 34.9
62 | Cc1nc(N2CCC3(CCCN(CC4CC4)C3=O)C2)c2sccc2n1 (stereo not given) | 42
63 | CCCOc1ccccc1CCCNc1ncnc2oc(C)nc12 | 22.4
64 | COCC1(Nc2nc(C)nc3c2cnn3C)CCCC1 | 37.4
65 | Cc1cc(C2CCC2)nc(N2CCN(Cc3nccn3C)CC2)n1 | -6.86
66 | CC(C)Cc1nc(CN2CCc3onc(-c4cccc(F)c4)c3C2)no1 | 2.3

Row | Structure (SMILES) | cytotoxicity at 10 µM [%]
67 | CC(C)Oc1ccc(CN2CCCC(N3CCOCC3)C2)cc1CO (stereo not given) | 1.48
68 | CSC(C)Cc1c(-c2ccccc2)ncn1CCCNc1cccnc1 (stereo not given) | 15.1
69 | Cc1nonc1CN(C)c1nc(-c2cccnc2)nc2c1CCNC2 | 4.05
70 | Cc1nc(NCCc2noc(C3CCCO3)n2)c2sccc2n1 (stereo not given) | 53.6
71 | CNc1nc(C)cc(NC2CCCN(C3Cc4ccccc4C3)C2)n1 (stereo not given) | 12.5
72 | Clc1cccc(C2CCN(c3ncnc4c3CCNC4)C2)c1 (stereo not given) | 50
73 | CCc1cc(N(C)Cc2cc[nH]n2)n2nc(C)c(C)c2n1 | 24
74 | Cc1nc(CCN2CCC(Oc3ccccc3F)CC2)c(C)s1 | 7.08
75 | CCCN1CCC(NC(=O)c2csc(C)c2-c2ccccc2)CC1 | -133
76 | Cc1ccc2c(c1)c(CNC(=O)C1CC(=O)N(CCN(C)C)C1)nn2C (stereo not given) | 1.66
77 | CN(C)c1nc2c(c(N3CCC4(CC3)CNC(=O)C4)n1)CCCC2 | 0.995
78 | CCCn1cc(-c2ccnc(NC3CCc4ccccc43)n2)c(C)n1 (stereo not given) | 10.1
79 | Cc1cc(C(=O)N2CCOC(c3ccc(Cl)c(Cl)c3)C2)[nH]n1 (stereo not given) | 4.55
80 | Cc1ccccc1N1CCCN(c2ccncn2)CC1 | 24.9
81 | Cc1csc2ncnc(N3CCC(Cn4cc(C(C)(C)N)nn4)CC3)c12 | 25.5
82 | Nc1nc(CCC(=O)N2CCOC(CC3CCCCC3)C2)cs1 (stereo not given) | -9.18
83 | CN(C)S(=O)(=O)N1CCCC(c2cccc(Cc3ccccc3)n2)C1 (stereo not given) | 20.5
84 | CCS(=O)(=O)N1CCC(NC(=O)c2cc3ccccc3cc2O)CC1 | -2.1
85 | Cn1cc(NS(=O)(=O)c2ccc3c(c2)CCCC3)ccc1=O | 40.7
86 | COC(=O)c1ccc(N2CCN(C(=O)c3cccnc3)C(C)C2)cc1 (stereo not given) | 4.54
87 | COc1ccc(C2=CCN(C(=O)CN(CC(N)=O)C(C)C)CC2)cc1 | 23.3
88 | CCc1nc(CN2CCCN(c3nn4cc(C)nc4s3)CC2)no1 | -14.7

Row | Structure (SMILES) | cytotoxicity at 10 µM [%]
89 | Cc1cc(C)c(CNC(=O)N2CCCC2c2cc(C)on2)c(=O)[nH]1 (stereo not given) | 1.1
90 | CC(NC(=O)NCc1cc(Br)cs1)c1ccccn1 (stereo not given) | -17.6
91 | O=C(NCC(=O)N1CCCc2ccccc21)c1c(O)cc(F)cc1F | 28.6
92 | COc1cccc(CN2CCN(c3ccc4nncn4n3)C(C)C2)c1 (stereo not given) | 38.3
93 | Cc1noc(NC(=O)c2ccc(Br)s2)n1 | -1.35
94 | Cc1cc(CN2CCN(C(c3ccccc3)c3ccccc3)CC2)no1 | -6.56
95 | CN(C)c1ccc(CN(CCCn2ccnc2)Cc2c[nH]cn2)cc1 | -1.34
96 | Cc1cccc(Nc2cc(C3CCCN(CC(N)=O)C3)ccn2)n1 (stereo not given) | 12.3
97 | Fc1cccc(O[C@@H]2C[C@H]3CN(Cc4ccccn4)CCN3C2)c1 | -154
98 | c1cnc(N2CCC3(CCCN(Cc4ccncc4)C3)CC2)nc1 | -91.6
99 | CC(C)NC1CCc2[nH]c(=O)ccc2C1 (stereo not given) | 3.64
100 | Cc1csc(CN2CC[C@H]3O[C@H](C(=O)Nc4cccnc4)CC[C@H]32)n1 | -47.1
101 | O=C(c1ccsc1)N1C[C@@H]2OCCN(CCN3CCCC3)[C@@H]2C1 | -73.7
102 | Cc1ccc(O[C@@H]2C[C@H]3CN(C(=O)Cc4ccccn4)CCN3C2)cc1 | -59
103 | CCCN1CCC(c2nc3ccc(-c4cccc(OC)c4)cn3n2)CC1 | -113
104 | Fc1cccc(CN2CCOC3(COCCN(CC4CC4)C3)C2)c1 (stereo not given) | -111
105 | c1ccc(OC2COC3(CCN(Cc4ccccn4)CC3)C2)cc1 (stereo not given) | -69.2
106 | CCc1ccc(CN2C[C@@H]3OCCN(c4ccnc(N(C)C)n4)[C@@H]3C2)o1 | 61.8
107 | COCCO[C@H]1CCN(c2cc(OC)ncn2)[C@H]1Cc1cccnc1 | -140
108 | CN1CCC(c2nnc3ccc(C(=O)N4CCCCC4)cn23)C1 (stereo not given) | -167
109 | Cc1cccc(COc2ccc(C(C)N)cc2)c1 (stereo not given) | -1.79
110 | CN(C)C(=O)N1CC2(CCNCC2)c2cc(Cl)ccc21 | -69.8
